Experiments:
[1] = Antiepileptic activity in male CF1 mice 30 min after administration measured in maximum electroshock seizure(MES) test at a dose of 100 mg/kg (no. of animals treated /protected); activity value is 3/3; assay type: functional, Mus musculus
[2] = Antiepileptic activity in male CF1 mice 30 min after administration measured in neurological toxicity (Tox) test at a dose of 100 mg/kg (no. of animals treated /protected); activity value is 1/8; assay type: functional, Mus musculus
[3] = Antiepileptic activity in male CF1 mice 4 hr after administration measured in maximum electroshock seizure(MES) test at a dose of 300 mg/kg (no. of animals treated /protected); activity value is 1/1; assay type: functional, Mus musculus
[4] = Antiepileptic activity in male CF1 mice 0.5 hr after oral administration measured in maximum electroshock seizure(MES) test at a dose of 10 mg/kg (no. of animals treated /protected); activity value is 4/4; assay type: functional, Mus musculus
[5] = Antiepileptic activity in male CF1 mice 0.5 hr after oral administration measured in maximum electroshock seizure(MES) test at a dose of 6 mg/kg (no. of animals treated /protected); activity value is 3/4; assay type: functional, Mus musculus
[6] = Antiepileptic activity in male CF1 mice 1.00 hours after oral administration measured in neurological toxicity (Tox) test at a dose of 6 mg/kg (no. of animals treated /protected); activity value is 0/4; assay type: functional, Mus musculus
[7] = Antiepileptic activity in male CF1 mice 0.25 hr after oral administration measured in maximum electroshock seizure(MES) test at a dose of 10 mg/kg (no. of animals treated /protected); activity value is 3/4; assay type: functional, Mus musculus
[8] = Antiepileptic activity in male CF1 mice 1 hr after oral administration measured in neurological toxicity (Tox) test at a dose of 10 mg/kg (no. of animals treated /protected); activity value is 0/4; assay type: functional, Mus musculus
[9] = Antiepileptic activity in male CF1 mice 2.00 hours after oral administration measured in neurological toxicity (Tox) test at a dose of 6 mg/kg (no. of animals treated /protected); activity value is 0/4; assay type: functional, Mus musculus
[10] = Antiepileptic activity in male CF1 mice 4 hr after oral administration measured in neurological toxicity (Tox) test at a dose of 10 mg/kg (no. of animals treated /protected); activity value is 0/4; assay type: functional, Mus musculus
Rattus norvegicus [11] = assay: Average seizure score for the rat cornea 0.5 hr after peroral administration of 20 mg/kg of compound; assay type: functional; details: route oral
How it was run: (§1)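 Sprague-Dawley rats (85–95 g initial) were kindled with 4 s, 8 mA corneal stimulations (butacaine anesthesia) to 10 consecutive stage 5 seizures. After a vehicle shock and a 2-day shock-free period, test drug was given ip or po and a single shock applied at time of peak effect. Seizures were scored on a modified Racine 0–5 scale. ED50 is the dose reducing severity by 50% (Litchfield–Wilcoxon).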

Rattus norvegicus [12] = assay: Average seizure score for the rat cornea 0.5 hr after peroral administration of 40 mg/kg of compound; assay type: functional; details: route oral; how it was run: as §1
[13] = Dose elevating electroshock induced seizure by 20% in CF1 mice after ip administration.; assay type: functional, Mus musculus
How it was run: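 In CF1 male mice (ca. 24–34 g), compound was given ip in 0.5% methylcellulose. The current giving hind limb extension in 50% of mice was found by the up-and-down method, with 15–25 mice per group and a vehicle control group run with each experimental group. At least three doses were tested. The dose raising threshold current by 20% was taken from a plot of dose against % threshold increase.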

[14] = Dose protecting 50% of the mice from tonic hind limb extension at the time of peak convulsant effect after po administration.; assay type: functional; details: Mus musculus, Hindlimb
How it was run: (§2)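 Phase II quantification in CF1 male mice (ca. 24–34 g), dosing ip or po in 0.5% methylcellulose suspension. ED50 is protection from tonic hind limb extension in MES. TD50 is rotorod neurotoxicity. Both were read at time of peak effect and derived by Litchfield–Wilcoxon with 95% confidence limits.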

[15] = Dose showing neurotoxicity in 50% of the at the time of peak neurotoxic effect in CF1 MICE after ip administration.; assay type: functional; details: Mus musculus; how it was run: as §2
[16] = Dose producing neurotoxic effects in 50% of the CF1 mice after intraperitoneal administration.; assay type: ADME; details: CF1, mouse, in vivo, ip; how it was run: as §2
[17] = Antiepileptic activity in male CF1 mice 30 min after administration measured in neurological toxicity (Tox) test at a dose of 100 mg/kg (no. of animals treated /protected); activity value is 0/8; assay type: functional, Mus musculus
[18] = Time of peak anticonvulsant effect in CF1 MICE after ip administration.; assay type: functional, Mus musculus
How it was run: (§3)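 Male CF1 mice (ca. 24–34 g), compound in 0.5% methylcellulose suspension given ip or po; time (h) at which MES protection (against tonic hind limb extension) peaked was recorded and used for ED50 determination.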

[19] = Time of peak anticonvulsant effect in CF1 MICE after po administration.; assay type: functional, Mus musculus; how it was run: as §3
[20] = Antiepileptic activity in male CF1 mice 30 min after administration measured in neurological toxicity (Tox) test at a dose of 300 mg/kg (no. of animals treated /protected); activity value is 3/4; assay type: functional, Mus musculus
[21] = Antiepileptic activity in male CF1 mice 4 hr after administration measured in subcutaneous pentylenetetrazole (scMet) test at a dose of 100 mg/kg; activity value is 0/1; assay type: functional, Mus musculus
[22] = Antiepileptic activity in male CF1 mice 0.25 hr after oral administration measured in neurological toxicity (Tox) test at a dose of 50 mg/kg (no. of animals treated /protected); activity value is 0/4; assay type: functional, Mus musculus
[23] = Antiepileptic activity in male CF1 mice 0.5 hr after oral administration measured in neurological toxicity (Tox) test at a dose of 50 mg/kg (no. of animals treated /protected); activity value is 0/4; assay type: functional, Mus musculus
[24] = Antiepileptic activity in male CF1 mice 1 hr after oral administration measured in neurological toxicity (Tox) test at a dose of 50 mg/kg (no. of animals treated /protected); activity value is 0/4; assay type: functional, Mus musculus
[25] = Antiepileptic activity in male CF1 mice 2 hr after oral administration measured in neurological toxicity (Tox) test at a dose of 50 mg/kg (no. of animals treated /protected); activity value is 0/4; assay type: functional, Mus musculus
[26] = Antiepileptic activity in male CF1 mice 4 hr after oral administration measured in neurological toxicity (Tox) test at a dose of 50 mg/kg (no. of animals treated /protected); activity value is 0/4; assay type: functional, Mus musculus
Rattus norvegicus [27] = assay: Average seizure score for the rat cornea 0.5 hr after peroral administration of 60 mg/kg of compound; assay type: functional; details: route oral; how it was run: as §1
[28] = Protective index was measured as TD50/MES ED50 in mice on ip administration; assay type: ADME, organism-based; details: mouse, in vivo, read-out: PI
How it was run: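 Male CF1 mice (ca. 24–34 g), compound given ip as 0.5% methylcellulose suspension. MES ED50 = dose protecting 50% from tonic hind limb extension; TD50 = median neurotoxic dose by rotorod; both at time of peak effect, with confidence limits by Litchfield and Wilcoxon. PI = TD50/MES ED50.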

[29] = Protective index was measured as TD50/ED50 in rat on oral administration; assay type: ADME, organism-based; details: in vivo, read-out: PI

## COC(=O)C1C(=O)C=C(Nc2ccc(Cl)cc2)CC1C (centres undefined)
[1]
  Activity: 3
[2]
  Activity: 1
[3]
  Activity: 1
[4]
  Activity: 4
[5]
  Activity: 3
[6]
  Activity: 0
[7]
  Activity: 3
[8]
  Activity: 0
[9]
  Activity: 0
[10]
  Activity: 0
Rattus norvegicus [11]
  Average seizure score: 3
Rattus norvegicus [12]
  Average seizure score: 2.6

## COC(=O)C1C(=O)C=C(NCc2ccccc2)CC1C (centres undefined)
[13]
  Dose: 13 mg/kg
[14]
  ED50: 162 mg/kg
[15]
  ED50: > 500 mg/kg
[16]
  TD50: > 500 mg/kg
[17]
  Activity: 0
[18]
  TPE: 0.5 h
[19]
  TPE: 0.5 h
[20]
  Activity: 3
[21]
  Activity: 0
[22]
  Activity: 0
[23]
  Activity: 0
[24]
  Activity: 0
[25]
  Activity: 0
[26]
  Activity: 0
Rattus norvegicus [27]
  Average seizure score: 3
[28]
  selectivity ratio: > 11.9
[29]
  selectivity ratio: 18.7

Source: ChEMBL document CHEMBL1125497, “Synthesis and anticonvulsant activity of enaminones” (J Med Chem, 1992)
